From ChEMBL document CHEMBL1811774, “Chromone, a privileged scaffold for the development of monoamine oxidase inhibitors” (J Med Chem, 2011)

How the values were obtained:
[1] = biological target: T1, Amine oxidase [flavin-containing] A (Homo sapiens, UniProt P21397); test: Inhibition of human MAO-A assessed as inhibition of p-tyramine oxidation to p-hydroxyphenyl-acetaldehyde at 100 uM after 15 mins by fluorimetric method; conditions: 0.25 h
T1 sequence (P21397 whole entry): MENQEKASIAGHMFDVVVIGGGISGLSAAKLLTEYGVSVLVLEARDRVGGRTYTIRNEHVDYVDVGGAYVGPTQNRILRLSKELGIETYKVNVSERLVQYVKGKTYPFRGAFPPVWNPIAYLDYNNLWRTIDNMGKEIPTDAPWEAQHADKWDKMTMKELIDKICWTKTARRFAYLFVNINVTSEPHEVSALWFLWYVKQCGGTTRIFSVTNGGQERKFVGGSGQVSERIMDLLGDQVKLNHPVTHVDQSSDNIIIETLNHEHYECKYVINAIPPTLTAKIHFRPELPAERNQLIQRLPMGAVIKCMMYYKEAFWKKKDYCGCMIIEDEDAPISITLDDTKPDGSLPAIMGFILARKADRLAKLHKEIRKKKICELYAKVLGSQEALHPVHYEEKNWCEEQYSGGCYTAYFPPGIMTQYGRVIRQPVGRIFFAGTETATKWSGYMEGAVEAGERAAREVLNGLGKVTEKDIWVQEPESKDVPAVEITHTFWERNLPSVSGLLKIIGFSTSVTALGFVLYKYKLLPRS

[2] = biological target: T2, Amine oxidase [flavin-containing] B (Homo sapiens, UniProt P27338); test: Inhibition of human MAO-B assessed as inhibition of p-tyramine oxidation to p-hydroxyphenyl-acetaldehyde at 100 uM after 15 mins by fluorimetric method; conditions: 0.25 h
T2 sequence (P27338 whole entry): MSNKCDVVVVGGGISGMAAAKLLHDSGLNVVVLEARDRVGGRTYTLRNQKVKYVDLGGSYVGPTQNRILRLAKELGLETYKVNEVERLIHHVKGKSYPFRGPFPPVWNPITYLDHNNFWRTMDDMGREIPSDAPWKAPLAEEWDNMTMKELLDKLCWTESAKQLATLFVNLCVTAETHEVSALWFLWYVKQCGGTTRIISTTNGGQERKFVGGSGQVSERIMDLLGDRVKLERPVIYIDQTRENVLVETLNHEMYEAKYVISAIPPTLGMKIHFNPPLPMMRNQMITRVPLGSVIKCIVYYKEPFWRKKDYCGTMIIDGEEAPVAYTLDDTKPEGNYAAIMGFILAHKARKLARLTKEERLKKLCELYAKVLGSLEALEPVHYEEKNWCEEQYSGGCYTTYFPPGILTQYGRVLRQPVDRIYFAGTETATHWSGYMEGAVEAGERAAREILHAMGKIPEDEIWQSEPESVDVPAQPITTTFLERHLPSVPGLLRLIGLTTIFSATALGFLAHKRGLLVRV
Method in brief: (§1)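 Microsomal recombinant hMAO-A or hMAO-B from baculovirus-infected BTI-TN5B1-4 insect cells. Enzyme was set to oxidize 165 pmol p-tyramine/min (MAO-A 1.1 μg, MAO-B 7.5 μg protein). It was preincubated with compound 15 min at 37 C in 0.05 M sodium phosphate, pH 7.4. Reaction started with final 200 μM Amplex Red, 1 U/mL HRP and 1 mM p-tyramine. H2O2-derived resorufin fluorescence (ex 545/em 590) read over 15 min at 37 C, background-subtracted, against vehicle controls. Highest concentration 100 μM or 1 mM; mean ± SEM, n = 5.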

[3] = biological target: T2, Amine oxidase [flavin-containing] B; test: Inhibition of human MAO-B assessed as inhibition of p-tyramine oxidation to p-hydroxyphenyl-acetaldehyde after 15 mins by fluorimetric method
Homo sapiens = species on record: Homo sapiens; test: Selectivity index, ratio of IC50 for human MAO-A to IC50 for human MAO-B
[4] = biological target: T1, Amine oxidase [flavin-containing] A; test: Inhibition of human MAO-A assessed as inhibition of p-tyramine oxidation to p-hydroxyphenyl-acetaldehyde after 15 mins by fluorimetric method; method in brief: as §1
[5] = biological target: T2, Amine oxidase [flavin-containing] B; test: Inhibition of human MAO-B assessed as inhibition of p-tyramine oxidation to p-hydroxyphenyl-acetaldehyde at 1 mM after 15 mins by fluorimetric method; conditions: 0.25 h, 1000 µM; method in brief: as §1
[6] = biological target: T2, Amine oxidase [flavin-containing] B; test: Reversible inhibition of human MAOB expressed assessed as inhibition of p-tyramine oxidation to p-hydroxyphenyl-acetaldehyde at 100 uM measured before repeated washing by centrifugation-ultrafiltration method
Method in brief: (§2)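 Recombinant hMAO-B preincubated with a single compound concentration for 15 min at 37 C in 0.05 M sodium phosphate, pH 7.4. One aliquot kept at 4 C, unwashed. The rest was ultrafiltered through a 30 kDa membrane (9000g, 20 min, 4 C), resuspended and spun twice more.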

[7] = biological target: T2, Amine oxidase [flavin-containing] B; test: Irreversible inhibition of human MAOB expressed assessed as inhibition of p-tyramine oxidation to p-hydroxyphenyl-acetaldehyde at 100 uM measured after repeated washing by centrifugation-ultrafiltration method; method in brief: as §2

| SMILES | inhibition (INH) [1] | inhibition (INH) [2] | IC50 [3] [nM] | Ratio IC50 (Homo sapiens) | IC50 [4] [nM] | other results |
| --- | --- | --- | --- | --- | --- | --- |
| O=C(Nc1ccc(Cl)cc1)c1cc(=O)c2ccccc2o1 | Not Active | Not Active | – | – | – | – |
| O=C(NC1CCCCC1)c1cc(=O)c2ccccc2o1 | Not Active | – | – | – | – | inhibition (INH) [5]: Not Active |
| CCCNC(=O)c1cc(=O)c2ccccc2o1 | Not Active | – | – | – | – | inhibition (INH) [5]: Not Active |
| O=C(Nc1ccc(OC(F)(F)F)cc1)c1cc(=O)c2ccccc2o1 | Not Active | Not Active | – | – | – | – |
| O=C(Nc1ccccc1)c1cc(=O)c2ccccc2o1 | Not Active | Not Active | – | – | – | – |
| O=C(Nc1ccc([N+](=O)[O-])cc1)c1cc(=O)c2ccccc2o1 | Not Active | Not Active | – | – | – | – |
| O=C(Nc1ccc(C(F)(F)F)cc1)c1cc(=O)c2ccccc2o1 | Not Active | Not Active | – | – | – | – |
| O=C(Nc1ccc(O)cc1)c1cc(=O)c2ccccc2o1 | – | – | 41900 | 1.6 | 65200 | – |
| O=C(NC1CCCCC1)c1coc2ccccc2c1=O | Not Active | – | 930 | > 107 | – | – |

More lines, main results first:

| inhibition (INH) [1] | inhibition (INH) [2] | IC50 [3] [nM] | Ratio IC50 (Homo sapiens) | IC50 [4] [nM] | SMILES | other results |
| --- | --- | --- | --- | --- | --- | --- |
| – | – | 160 | 2.7 | 430 | O=C(Nc1ccc(O)c(O)c1)c1coc2ccccc2c1=O | – |
| Not Active | – | 1080 | > 93 | – | O=C(Nc1ccc(OC(F)(F)F)cc1)c1coc2ccccc2c1=O | – |
| Not Active | – | 37700 | > 2.7 | – | CCCNC(=O)c1coc2ccccc2c1=O | – |
| Not Active | Not Active | – | – | – | COc1ccc(NC(=O)c2cc(=O)c3ccccc3o2)cc1OC | – |
| – | – | 11800 | 0.94 | 11100 | O=C(Nc1ccc([N+](=O)[O-])cc1)c1coc2ccccc2c1=O | – |
| Not Active | – | 2330 | > 43 | – | COc1ccc(NC(=O)c2coc3ccccc3c2=O)cc1OC | – |
| – | – | 76 | 110 | 8340 | COc1ccc(NC(=O)c2coc3ccccc3c2=O)cc1O | – |
| Not Active | – | 110 | > 909 | – | O=C(Nc1ccc(C(F)(F)F)cc1)c1coc2ccccc2c1=O | – |
| Not Active | Not Active | – | – | – | COc1ccc(NC(=O)c2cc(=O)c3ccccc3o2)cc1O | – |
| – | – | 2660 | 0.071 | 190 | O=C(Nc1ccc(O)c(O)c1)c1cc(=O)c2ccccc2o1 | – |
| – | – | 64 | 74 | 4760 | O=C(Nc1ccc(O)cc1)c1coc2ccccc2c1=O | inhibition at 100 µM [6]: 60.3%; inhibition at 100 µM [7]: 23.5% |
